Test results reported in ChEMBL document CHEMBL2146464, “Structure-activity relationship study of nitrosopyrimidines acting as antifungal agents” (Bioorg Med Chem, 2012).
Calls of active or inactive are those of the source. The calls are words filed in the database; no cut-off is given here.

system: Aspergillus niger; assay: Antifungal activity against Aspergillus niger ATCC 9029 at 0.98 to 250 ug/mL by NCCLS broth microdilution method; format: functional, organism-based
Method in brief: (§1)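 MIC by broth microdilution per NCCLS M27-A3/M38-A2 in RPMI-1640 buffered to pH 7.0 with MOPS. Twofold dilutions from 250–0.98 µg/mL, final DMSO ≤1%. Inoculum 1–5 × 10³ CFU/mL. Incubated in a moist dark chamber, 30 °C for Aspergillus and 28–30 °C for dermatophytes. Read visually when control growth allowed. Endpoint is the lowest concentration giving total inhibition of visible growth (MIC100).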

Row | SMILES | Activity
1 | CNc1nc(N)nc(NCc2ccccc2)c1N=O | inactive
2 | COc1nc(N)nc2c1NC(=O)[C@H](Cc1ccccc1)N2 | inactive
3 | CCCCNc1nc(N)nc(Nc2ccccc2)c1N=O | inactive
4 | Nc1nc(OCC2CCCCC2)c(N=O)c(OCC2CCCCC2)n1 | inactive
5 | COc1nc(N)nc(NCCO)c1N=O | inactive
6 | C[C@@H]1Nc2nc(N)nc(OCC3CCCCC3)c2NC1=O | inactive
7 | Nc1nc(NC2CCCCC2)c(N=O)c(N2CCCCCCCC2)n1 | inactive
8 | COc1nc(N)nc(NCCOCCO)c1N=O | inactive
9 | COc1nc(N)nc2c1nnn2C12CC3CC(CC(C3)C1)C2 | inactive
10 | Nc1nc(NC23CC4CC(CC(C4)C2)C3)c(N=O)c(=O)[nH]1 | inactive
11 | CCOC(=O)CNc1nc(N)nc(OC)c1N=O | inactive
12 | CC(C)Nc1nc(N)nc(Nc2cccc(Cl)c2)c1N=O | inactive

system: Cryptococcus neoformans; assay: Antifungal activity against Cryptococcus neoformans ATCC 32264 at 0.98 to 250 ug/mL after 48 hrs by NCCLS broth microdilution method; format: functional, organism-based
Method in brief: (§2)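 Yeast MIC by NCCLS M27-A3 broth microdilution in RPMI-1640 buffered to pH 7.0 with MOPS. Twofold dilutions of 250–0.98 µg/mL, final DMSO ≤1%. Inoculum 1–5 × 10³ CFU/mL. Incubated at 30 °C in a moist dark chamber. Read visually at 48 h. MIC100 is the lowest concentration with no visible growth versus drug-free control.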

Row | SMILES | Activity
13 | CNc1nc(N)nc(NCc2ccccc2)c1N=O | inactive
14 | COc1nc(N)nc2c1NC(=O)[C@H](Cc1ccccc1)N2 | inactive
15 | CCCCNc1nc(N)nc(Nc2ccccc2)c1N=O | inactive
16 | Nc1nc(OCC2CCCCC2)c(N=O)c(OCC2CCCCC2)n1 | inactive
17 | COc1nc(N)nc(NCCO)c1N=O | inactive
18 | C[C@@H]1Nc2nc(N)nc(OCC3CCCCC3)c2NC1=O | inactive
19 | Nc1nc(NC2CCCCC2)c(N=O)c(N2CCCCCCCC2)n1 | inactive
20 | COc1nc(N)nc(NCCOCCO)c1N=O | inactive
21 | COc1nc(N)nc2c1nnn2C12CC3CC(CC(C3)C1)C2 | inactive
22 | Nc1nc(NC23CC4CC(CC(C4)C2)C3)c(N=O)c(=O)[nH]1 | inactive
23 | CCOC(=O)CNc1nc(N)nc(OC)c1N=O | inactive
24 | CC(C)Nc1nc(N)nc(Nc2cccc(Cl)c2)c1N=O | inactive

system: Aspergillus fumigatus; assay: Antifungal activity against Aspergillus fumigatus ATCC 26934 at 0.98 to 250 ug/mL by NCCLS broth microdilution method; format: functional, organism-based; method in brief: as §1

Row | SMILES | Activity
25 | CNc1nc(N)nc(NCc2ccccc2)c1N=O | inactive
26 | COc1nc(N)nc2c1NC(=O)[C@H](Cc1ccccc1)N2 | inactive
27 | CCCCNc1nc(N)nc(Nc2ccccc2)c1N=O | inactive
28 | Nc1nc(OCC2CCCCC2)c(N=O)c(OCC2CCCCC2)n1 | inactive
29 | COc1nc(N)nc(NCCO)c1N=O | inactive
30 | C[C@@H]1Nc2nc(N)nc(OCC3CCCCC3)c2NC1=O | inactive
31 | Nc1nc(NC2CCCCC2)c(N=O)c(N2CCCCCCCC2)n1 | inactive
32 | COc1nc(N)nc(NCCOCCO)c1N=O | inactive
33 | COc1nc(N)nc2c1nnn2C12CC3CC(CC(C3)C1)C2 | inactive
34 | Nc1nc(NC23CC4CC(CC(C4)C2)C3)c(N=O)c(=O)[nH]1 | inactive
35 | CCOC(=O)CNc1nc(N)nc(OC)c1N=O | inactive
36 | CC(C)Nc1nc(N)nc(Nc2cccc(Cl)c2)c1N=O | inactive

system: Aspergillus flavus; assay: Antifungal activity against Aspergillus flavus ATCC 9170 at 0.98 to 250 ug/mL by NCCLS broth microdilution method; format: functional, organism-based; method in brief: as §1

Row | SMILES | Activity
37 | CNc1nc(N)nc(NCc2ccccc2)c1N=O | inactive
38 | COc1nc(N)nc2c1NC(=O)[C@H](Cc1ccccc1)N2 | inactive
39 | CCCCNc1nc(N)nc(Nc2ccccc2)c1N=O | inactive
40 | Nc1nc(OCC2CCCCC2)c(N=O)c(OCC2CCCCC2)n1 | inactive
41 | COc1nc(N)nc(NCCO)c1N=O | inactive
42 | C[C@@H]1Nc2nc(N)nc(OCC3CCCCC3)c2NC1=O | inactive
43 | Nc1nc(NC2CCCCC2)c(N=O)c(N2CCCCCCCC2)n1 | inactive
44 | COc1nc(N)nc(NCCOCCO)c1N=O | inactive
45 | COc1nc(N)nc2c1nnn2C12CC3CC(CC(C3)C1)C2 | inactive
46 | Nc1nc(NC23CC4CC(CC(C4)C2)C3)c(N=O)c(=O)[nH]1 | inactive
47 | CCOC(=O)CNc1nc(N)nc(OC)c1N=O | inactive
48 | CC(C)Nc1nc(N)nc(Nc2cccc(Cl)c2)c1N=O | inactive

system: Trichophyton rubrum; assay: Antifungal activity against Trichophyton rubrum CCC 110 at 0.98 to 250 ug/mL by NCCLS broth microdilution method; format: functional, organism-based; method in brief: as §1

Row | SMILES | Activity
49 | CNc1nc(N)nc(NCc2ccccc2)c1N=O | inactive
50 | COc1nc(N)nc2c1NC(=O)[C@H](Cc1ccccc1)N2 | inactive
51 | CCCCNc1nc(N)nc(Nc2ccccc2)c1N=O | inactive
52 | Nc1nc(OCC2CCCCC2)c(N=O)c(OCC2CCCCC2)n1 | inactive
53 | COc1nc(N)nc(NCCO)c1N=O | inactive
54 | C[C@@H]1Nc2nc(N)nc(OCC3CCCCC3)c2NC1=O | inactive
55 | Nc1nc(NC2CCCCC2)c(N=O)c(N2CCCCCCCC2)n1 | inactive
56 | COc1nc(N)nc(NCCOCCO)c1N=O | inactive
57 | COc1nc(N)nc2c1nnn2C12CC3CC(CC(C3)C1)C2 | inactive
58 | Nc1nc(NC23CC4CC(CC(C4)C2)C3)c(N=O)c(=O)[nH]1 | inactive
59 | CCOC(=O)CNc1nc(N)nc(OC)c1N=O | inactive
60 | CC(C)Nc1nc(N)nc(Nc2cccc(Cl)c2)c1N=O | inactive

system: Trichophyton mentagrophytes; assay: Antifungal activity against Trichophyton mentagrophytes ATCC 9972 at 0.98 to 250 ug/mL by NCCLS broth microdilution method; format: functional, organism-based; method in brief: as §1

Row | SMILES | Activity
61 | CNc1nc(N)nc(NCc2ccccc2)c1N=O | inactive
62 | COc1nc(N)nc2c1NC(=O)[C@H](Cc1ccccc1)N2 | inactive
63 | CCCCNc1nc(N)nc(Nc2ccccc2)c1N=O | inactive
64 | Nc1nc(OCC2CCCCC2)c(N=O)c(OCC2CCCCC2)n1 | inactive
65 | COc1nc(N)nc(NCCO)c1N=O | inactive
66 | C[C@@H]1Nc2nc(N)nc(OCC3CCCCC3)c2NC1=O | inactive
67 | Nc1nc(NC2CCCCC2)c(N=O)c(N2CCCCCCCC2)n1 | inactive
68 | COc1nc(N)nc(NCCOCCO)c1N=O | inactive
69 | COc1nc(N)nc2c1nnn2C12CC3CC(CC(C3)C1)C2 | inactive
70 | Nc1nc(NC23CC4CC(CC(C4)C2)C3)c(N=O)c(=O)[nH]1 | inactive
71 | CCOC(=O)CNc1nc(N)nc(OC)c1N=O | inactive
72 | CC(C)Nc1nc(N)nc(Nc2cccc(Cl)c2)c1N=O | inactive

system: Candida albicans; assay: Antifungal activity against Candida albicans ATCC 10231 at 0.98 to 250 ug/mL after 48 hrs by NCCLS broth microdilution method; format: functional, organism-based; method in brief: as §2

Row | SMILES | Activity
73 | CNc1nc(N)nc(NCc2ccccc2)c1N=O | inactive
74 | COc1nc(N)nc2c1NC(=O)[C@H](Cc1ccccc1)N2 | inactive
75 | CCCCNc1nc(N)nc(Nc2ccccc2)c1N=O | inactive
76 | Nc1nc(OCC2CCCCC2)c(N=O)c(OCC2CCCCC2)n1 | inactive
77 | COc1nc(N)nc(NCCO)c1N=O | inactive
78 | C[C@@H]1Nc2nc(N)nc(OCC3CCCCC3)c2NC1=O | inactive
79 | Nc1nc(NC2CCCCC2)c(N=O)c(N2CCCCCCCC2)n1 | inactive
80 | COc1nc(N)nc(NCCOCCO)c1N=O | inactive
81 | COc1nc(N)nc2c1nnn2C12CC3CC(CC(C3)C1)C2 | inactive
82 | Nc1nc(NC23CC4CC(CC(C4)C2)C3)c(N=O)c(=O)[nH]1 | inactive
83 | CCOC(=O)CNc1nc(N)nc(OC)c1N=O | inactive
84 | CC(C)Nc1nc(N)nc(Nc2cccc(Cl)c2)c1N=O | inactive

system: Candida tropicalis; assay: Antifungal activity against Candida tropicalis at 0.98 to 250 ug/mL after 48 hrs by NCCLS broth microdilution method; format: functional, organism-based; method in brief: as §2

Row | SMILES | Activity
85 | CNc1nc(N)nc(NCc2ccccc2)c1N=O | inactive
86 | COc1nc(N)nc2c1NC(=O)[C@H](Cc1ccccc1)N2 | inactive
87 | CCCCNc1nc(N)nc(Nc2ccccc2)c1N=O | inactive
88 | Nc1nc(OCC2CCCCC2)c(N=O)c(OCC2CCCCC2)n1 | inactive
89 | COc1nc(N)nc(NCCO)c1N=O | inactive
90 | C[C@@H]1Nc2nc(N)nc(OCC3CCCCC3)c2NC1=O | inactive
91 | Nc1nc(NC2CCCCC2)c(N=O)c(N2CCCCCCCC2)n1 | inactive
92 | COc1nc(N)nc(NCCOCCO)c1N=O | inactive
93 | COc1nc(N)nc2c1nnn2C12CC3CC(CC(C3)C1)C2 | inactive
94 | Nc1nc(NC23CC4CC(CC(C4)C2)C3)c(N=O)c(=O)[nH]1 | inactive
95 | CCOC(=O)CNc1nc(N)nc(OC)c1N=O | inactive
96 | CC(C)Nc1nc(N)nc(Nc2cccc(Cl)c2)c1N=O | inactive

system: Nannizzia gypsea; assay: Antifungal activity against Microsporum gypseum CCC 115 at 0.98 to 250 ug/mL by NCCLS broth microdilution method; format: functional, organism-based; method in brief: as §1

Row | SMILES | Activity
97 | CNc1nc(N)nc(NCc2ccccc2)c1N=O | inactive
98 | COc1nc(N)nc2c1NC(=O)[C@H](Cc1ccccc1)N2 | inactive
99 | CCCCNc1nc(N)nc(Nc2ccccc2)c1N=O | inactive
100 | Nc1nc(OCC2CCCCC2)c(N=O)c(OCC2CCCCC2)n1 | inactive
101 | COc1nc(N)nc(NCCO)c1N=O | inactive
102 | C[C@@H]1Nc2nc(N)nc(OCC3CCCCC3)c2NC1=O | inactive
103 | Nc1nc(NC2CCCCC2)c(N=O)c(N2CCCCCCCC2)n1 | inactive
104 | COc1nc(N)nc(NCCOCCO)c1N=O | inactive
105 | COc1nc(N)nc2c1nnn2C12CC3CC(CC(C3)C1)C2 | inactive
106 | Nc1nc(NC23CC4CC(CC(C4)C2)C3)c(N=O)c(=O)[nH]1 | inactive
107 | CCOC(=O)CNc1nc(N)nc(OC)c1N=O | inactive
108 | CC(C)Nc1nc(N)nc(Nc2cccc(Cl)c2)c1N=O | inactive
